Experiments:
[1] = Growth inhibition of human RPMI8226 cells after 48 hrs by sulforhodamine B assay; format: functional; conditions: RPMI-8226, 48 h
Procedure, shortened: (§1)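 NCI-60 five-dose screen: cells incubated 48 h with five concentrations (0.01-100 µM), read by sulforhodamine B protein assay. Log concentration-% growth inhibition curves gave GI50 (50% decrease in net growth), TGI (total growth inhibition) and LC50 (net 50% loss of initial cells). 5-FU positive control.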

MDA-MB-231 = assay: Growth inhibition of human MDA-MB-231 cells after 48 hrs by sulforhodamine B assay; format: functional; conditions: MDA-MB-231, 48 h; procedure, shortened: as §1
[2] = Growth inhibition of human MOLT4 cells after 48 hrs by sulforhodamine B assay; format: functional; conditions: MOLT-4, 48 h; procedure, shortened: as §1
[3] = Antioxidant activity assessed as DPPH radical scavenging activity at 10^-4 M incubated for 30 mins by spectrophotometry; format: physicochemical; conditions: 0.5 h, 100 µM
Procedure, shortened: (§2)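 Compound at 10^-3 or 10^-4 M mixed with methanolic DPPH (0.1 mL of 1 mM stock; 3 mL total volume), shaken, kept in the dark 30 min at room temperature. Absorbance read at 517 nm. Scavenging (%) = (A_control − A_sample)/A_control × 100, where the control is DPPH in methanol alone. BHT served as reference antioxidant. Triplicate, mean ± SD of three independent experiments.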

IGROV-1 = assay: Growth inhibition of human IGROV1 cells after 48 hrs by sulforhodamine B assay; format: functional; conditions: IGROV-1, 48 h; procedure, shortened: as §1
[4] = Growth inhibition of human UACC62 cells after 48 hrs by sulforhodamine B assay; format: functional; conditions: UACC-62, 48 h; procedure, shortened: as §1
SR = assay: Growth inhibition of human SR cells after 48 hrs by sulforhodamine B assay; format: functional; procedure, shortened: as §1
[5] = Growth inhibition of human EKVX cells after 48 hrs by sulforhodamine B assay; format: functional; procedure, shortened: as §1
[6] = Growth inhibition of human SF539 cells after 48 hrs by sulforhodamine B assay; format: functional; conditions: SF-539, 48 h; procedure, shortened: as §1
DU-145 = assay: Growth inhibition of human DU145 cells after 48 hrs by sulforhodamine B assay; format: functional; conditions: DU-145, 48 h; procedure, shortened: as §1
[7] = Growth inhibition of human OVCAR4 cells after 48 hrs by sulforhodamine B assay; format: functional; conditions: OVCAR-4, 48 h; procedure, shortened: as §1
[8] = Growth inhibition of human UO31 cells after 48 hrs by sulforhodamine B assay; format: functional; conditions: UO-31, 48 h; procedure, shortened: as §1
[9] = Growth inhibition of human HOP92 cells after 48 hrs by sulforhodamine B assay; format: functional; conditions: HOP-92, 48 h; procedure, shortened: as §1
CCRF-CEM = assay: Growth inhibition of human CCRF-CEM cells after 48 hrs by sulforhodamine B assay; format: functional; procedure, shortened: as §1
[10] = Antioxidant activity assessed as DPPH radical scavenging activity at 10^-3 M incubated for 30 mins by spectrophotometry; format: physicochemical; conditions: 0.5 h, 1000 µM; procedure, shortened: as §2
[11] = Growth inhibition of human BT549 cells after 48 hrs by sulforhodamine B assay; format: functional; conditions: BT-549, 48 h; procedure, shortened: as §1
[12] = Growth inhibition of human HCT116 cells after 48 hrs by sulforhodamine B assay; format: functional; conditions: HCT-116, 48 h; procedure, shortened: as §1
HL-60(TB) = assay: Growth inhibition of human HL-60(TB) cells after 48 hrs by sulforhodamine B assay; format: functional; conditions: HL-60, 48 h
Procedure, shortened: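 NCI-60 five-dose screen, HL-60(TB) being one of the leukemia subpanel lines. Cells exposed to five concentrations (0.01-100 µM) for 48 h. GI50 (concentration giving 50% decrease in net cell growth) read from log concentration-% growth inhibition curves; TGI and LC50 also derived. 5-fluorouracil as positive control.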

MCF7 = assay: Growth inhibition of human MCF7 cells after 48 hrs by sulforhodamine B assay; format: functional; conditions: MCF7, 48 h; procedure, shortened: as §1
SF-268 = assay: Growth inhibition of human SF268 cells after 48 hrs by sulforhodamine B assay; format: functional; conditions: SF-268, 48 h; procedure, shortened: as §1
NCI-H522 = assay: Growth inhibition of human NCI-H522 cells after 48 hrs by sulforhodamine B assay; format: functional; conditions: NCI-H522, 48 h; procedure, shortened: as §1
A498 = assay: Growth inhibition of human A498 cells after 48 hrs by sulforhodamine B assay; format: functional; conditions: A498, 48 h; procedure, shortened: as §1
NCI-H226 = assay: Growth inhibition of human NCI-H226 cells after 48 hrs by sulforhodamine B assay; format: functional; conditions: NCI-H226, 48 h; procedure, shortened: as §1
HOP-62 = assay: Growth inhibition of human HOP62 cells after 48 hrs by sulforhodamine B assay; format: functional; conditions: HOP-62, 48 h; procedure, shortened: as §1
SN12C = assay: Growth inhibition of human SN12C cells after 48 hrs by sulforhodamine B assay; format: functional; procedure, shortened: as §1
SNB-75 = assay: Growth inhibition of human SNB75 cells after 48 hrs by sulforhodamine B assay; format: functional; conditions: SNB-75, 48 h; procedure, shortened: as §1

COc1ccc(-c2cc(-c3cccn3C)c(C#N)c(N)n2)cc1OC
GI50 [1]: 38.9 µM
GI50 (MDA-MB-231): 38 µM
GI50 [2]: 46.8 µM
inhibition (INH) [3]: 19%
GI50 (IGROV-1): 95.5 µM
GI50 [4]: 87.1 µM
GI50 (SR): 56.2 µM
GI50 [5]: > 100 µM
GI50 [6]: 83.2 µM
GI50 (DU-145): 91.2 µM
GI50 [7]: 40.7 µM
GI50 [8]: 97.7 µM
GI50 [9]: 5.13 µM
GI50 (CCRF-CEM): 0.01 µM
LC50 (concentration causing net 50% loss of initial cells) (CCRF-CEM): 9.77 µM
TGI (CCRF-CEM): 3.98 µM
inhibition (INH) [10]: 33%
GI50 [11]: 64.6 µM
GI50 [12]: 89.1 µM
GI50 (HL-60(TB)): 19.5 µM
GI50 (MCF7): 93.3 µM
GI50 (SF-268): 83.2 µM
GI50 (NCI-H522): 40.7 µM
GI50 (A498): 83.2 µM
GI50 (NCI-H226): > 100 µM
GI50 (HOP-62): > 100 µM
GI50 (SN12C): 67.6 µM
GI50 (SNB-75): 20.9 µM
TGI (SNB-75): 70.8 µM
